In brackets after ≈: the same amount, converted by molar mass.
Assays:
Format in all cases: functional, Salmonella enterica subsp. enterica serovar Typhimurium
[1] = system: Salmonella typhimurium; experiment: Antimicrobial activity against Salmonella enterica serovar Typhimurium S21-3 acrAB::Kan with GyrA S83F, ParC S80I mutation
Procedure, shortened: (§1)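 MICs measured by broth microdilution on the Sensititre automated system and interpreted by CLSI broth microdilution standards. Ciprofloxacin was also tested by agar dilution, widening the range to 0.0075–128 μg/ml. Quality control strains were E. coli ATCC 25922 and 35218, E. faecalis ATCC 29212, S. aureus ATCC 29213 and P. aeruginosa ATCC 27853.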

[2] = system: Salmonella typhimurium; experiment: Antimicrobial activity against Salmonella enterica serovar Typhimurium S21-3 with GyrA S83F, ParC S80I mutation; procedure, shortened: as §1
[3] = system: Salmonella typhimurium; experiment: Antimicrobial activity against Salmonella enterica serovar Typhimurium S21-1 tolC::Kan with GyrA S83F mutation; procedure, shortened: as §1
[4] = system: Salmonella typhimurium; experiment: Antimicrobial activity against Salmonella enterica serovar Typhimurium S21 acrAB::Kan
Procedure, shortened: (§2)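 MICs by automated broth microdilution panels, interpreted to CLSI broth microdilution standards. Ciprofloxacin additionally tested by agar dilution across 0.0075 to 128 μg/ml. Quality control strains: E. coli ATCC 25922 and 35218, Enterococcus faecalis ATCC 29212, S. aureus ATCC 29213, P. aeruginosa ATCC 27853. Test strains are kanamycin-marked deletion mutants of ground-beef isolate S21.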

[5] = system: Salmonella typhimurium; experiment: Antimicrobial activity against Salmonella enterica serovar Typhimurium S21-4 tolC::Kan with GyrA S83F, ParC S80I mutation; procedure, shortened: as §1
[6] = system: Salmonella typhimurium; experiment: Antimicrobial activity against Salmonella enterica serovar Typhimurium CHS38 with GyrA D87G mutation; procedure, shortened: as §1
[7] = system: Salmonella typhimurium; experiment: Antimicrobial activity against Salmonella enterica serovar Typhimurium CHS18 tolC::Kan with GyrA S38F mutation; procedure, shortened: as §1
[8] = system: Salmonella typhimurium; experiment: Antimicrobial activity against Salmonella enterica serovar Typhimurium S21-4 with GyrA S83F, ParC S80I mutation; procedure, shortened: as §1
[9] = system: Salmonella typhimurium; experiment: Antimicrobial activity against Salmonella enterica serovar Typhimurium CHS18 with GyrA S38F mutation; procedure, shortened: as §1
[10] = system: Salmonella typhimurium; experiment: Antimicrobial activity against Salmonella enterica serovar Typhimurium CHS18 gyrA+ with GyrA S38F mutation; procedure, shortened: as §1
[11] = system: Salmonella typhimurium; experiment: Antimicrobial activity against Salmonella enterica serovar Typhimurium CS3 gyrA+ with GyrA S83F, D87N, ParC S80I mutation; procedure, shortened: as §1
[12] = system: Salmonella typhimurium; experiment: Antimicrobial activity against Salmonella enterica serovar Typhimurium S21-1 GyrA S83F mutant; procedure, shortened: as §1
[13] = system: Salmonella typhimurium; experiment: Antimicrobial activity against Salmonella enterica serovar Typhimurium CHS38 acrAB::Kan with GyrA D87G mutation; procedure, shortened: as §1
[14] = system: Salmonella typhimurium; experiment: Antimicrobial activity against Salmonella enterica serovar Typhimurium CHS14 gyrA+ with GyrA D87G mutation; procedure, shortened: as §1
[15] = system: Salmonella typhimurium; experiment: Antimicrobial activity against Salmonella enterica serovar Typhimurium CHS14 with GyrA D87G mutation; procedure, shortened: as §1
[16] = system: Salmonella typhimurium; experiment: Antimicrobial activity against Salmonella enterica serovar Typhimurium CS9 gyrA+ with GyrA S83F, D87N, ParC S80I mutation; procedure, shortened: as §1
[17] = system: Salmonella typhimurium; experiment: Antimicrobial activity against Salmonella enterica serovar Typhimurium CHS38 tolC::Kan with GyrA D87G mutation; procedure, shortened: as §1
[18] = system: Salmonella typhimurium; experiment: Antimicrobial activity against Salmonella enterica serovar Typhimurium S21-3 gyrA+ with ParC S80I mutation; procedure, shortened: as §1
[19] = system: Salmonella typhimurium; experiment: Antimicrobial activity against Salmonella enterica serovar Typhimurium S21-2 gyrA+ with ParC S80I mutation; procedure, shortened: as §1
[20] = system: Salmonella typhimurium; experiment: Antimicrobial activity against Salmonella enterica serovar Typhimurium CS1 acrAB::Kan with GyrA S83F, D87N, ParC S80I mutation; procedure, shortened: as §1
[21] = system: Salmonella typhimurium; experiment: Antimicrobial activity against Salmonella enterica serovar Typhimurium S21-2 acrAB::Kan with GyrA S83F, ParC S80I mutation; procedure, shortened: as §1
[22] = system: Salmonella typhimurium; experiment: Antimicrobial activity against Salmonella enterica serovar Typhimurium CS1 gyrA+ with GyrA S83F, D87N, ParC S80I mutation; procedure, shortened: as §1
[23] = system: Salmonella typhimurium; experiment: Antimicrobial activity against Salmonella enterica serovar Typhimurium CS3 with GyrA S83F, D87N, ParC S80I mutation; procedure, shortened: as §1
[24] = system: Salmonella typhimurium; experiment: Antimicrobial activity against Salmonella enterica serovar Typhimurium S21 tolC::Kan; procedure, shortened: as §2
[25] = system: Salmonella typhimurium; experiment: Antimicrobial activity against Salmonella enterica serovar Typhimurium S21 gyrA+; procedure, shortened: as §1
[26] = system: Salmonella typhimurium; experiment: Antimicrobial activity against Salmonella enterica serovar Typhimurium S21-3 tolC::Kan with GyrA S83F, ParC S80I mutation; procedure, shortened: as §1
[27] = system: Salmonella typhimurium; experiment: Antimicrobial activity against Salmonella enterica serovar Typhimurium S21-4 gyrA+ with ParC S80I mutation; procedure, shortened: as §1
[28] = system: Salmonella typhimurium; experiment: Antimicrobial activity against Salmonella enterica serovar Typhimurium CHS14 tolC::Kan with GyrA D87G mutant; procedure, shortened: as §1
[29] = system: Salmonella typhimurium; experiment: Antimicrobial activity against Salmonella enterica serovar Typhimurium S21-2 with GyrA S83F, ParC S80I mutation; procedure, shortened: as §1
[30] = system: Salmonella typhimurium; experiment: Antimicrobial activity against Salmonella enterica serovar Typhimurium S21; procedure, shortened: as §1
[31] = system: Salmonella typhimurium; experiment: Antimicrobial activity against Salmonella enterica serovar Typhimurium CS1 tolC::Kan with GyrA S83F, D87N, ParC S80I mutation; procedure, shortened: as §1
[32] = system: Salmonella typhimurium; experiment: Antimicrobial activity against Salmonella enterica serovar Typhimurium CHS14 acrAB::Kan with GyrA D87G mutation; procedure, shortened: as §1
[33] = system: Salmonella typhimurium; experiment: Antimicrobial activity against Salmonella enterica serovar Typhimurium CS3 acrAB::Kan with GyrA S83F, D87N, ParC S80I mutation; procedure, shortened: as §1
[34] = system: Salmonella typhimurium; experiment: Antimicrobial activity against Salmonella enterica serovar Typhimurium CS9 acrAB::Kan with GyrA S83F, D87N, ParC S80I mutation; procedure, shortened: as §1
[35] = system: Salmonella typhimurium; experiment: Antimicrobial activity against Salmonella enterica serovar Typhimurium S21-1 gyrA+; procedure, shortened: as §1
[36] = system: Salmonella typhimurium; experiment: Antimicrobial activity against Salmonella enterica serovar Typhimurium CHS18 acrAB::Kan with GyrA S38F mutation; procedure, shortened: as §1
[37] = system: Salmonella typhimurium; experiment: Antimicrobial activity against Salmonella enterica serovar Typhimurium CS9 with GyrA S83F, D87N, ParC S80I mutation; procedure, shortened: as §1
[38] = system: Salmonella typhimurium; experiment: Antimicrobial activity against Salmonella enterica serovar Typhimurium S21-2 tolC::Kan with GyrA S83F, ParC S80I mutation; procedure, shortened: as §1
[39] = system: Salmonella typhimurium; experiment: Antimicrobial activity against Salmonella enterica serovar Typhimurium S21-4 acrAB::Kan with GyrA S83F, ParC S80I mutation; procedure, shortened: as §1
[40] = system: Salmonella typhimurium; experiment: Antimicrobial activity against Salmonella enterica serovar Typhimurium CHS38 gyrA+ with GyrA D87G mutation; procedure, shortened: as §1
[41] = system: Salmonella typhimurium; experiment: Antimicrobial activity against Salmonella enterica serovar Typhimurium CS9 tolC::Kan with GyrA S83F, D87N, ParC S80I mutation; procedure, shortened: as §1
[42] = system: Salmonella typhimurium; experiment: Antimicrobial activity against Salmonella enterica serovar Typhimurium CS1 with GyrA S83F, D87N, ParC S80I mutation; procedure, shortened: as §1
[43] = system: Salmonella typhimurium; experiment: Antimicrobial activity against Salmonella enterica serovar Typhimurium GyrA S21-1 acrAB::Kan with GyrA S83F mutation; procedure, shortened: as §1
[44] = system: Salmonella typhimurium; experiment: Antimicrobial activity against Salmonella enterica serovar Typhimurium CS3 tolC::Kan with GyrA S83F, D87N, parC S80I mutation; procedure, shortened: as §1

Compound: CCn1cc(C(=O)O)c(=O)c2cc(F)c(N3CCNCC3)nc21 [ENOXACIN]
- MIC [1]: 0.25 µg/mL (≈ 0.78 µM)
- MIC [2]: > 16 µg/mL
- MIC [3]: 0.06 µg/mL (≈ 0.187 µM)
- MIC [4]: < 0.015 µg/mL
- MIC [5]: 0.12 µg/mL (≈ 0.375 µM)
- MIC [6]: 0.12 µg/mL (≈ 0.375 µM)
- MIC [7]: 0.03 µg/mL (≈ 0.0937 µM)
- MIC [8]: > 16 µg/mL
- MIC [9]: 0.5 µg/mL (≈ 1.56 µM)
- MIC [10]: 0.12 µg/mL (≈ 0.375 µM)
- MIC [11]: 0.06 µg/mL (≈ 0.187 µM)
- MIC [12]: 0.5 µg/mL (≈ 1.56 µM)
- MIC [13]: 0.03 µg/mL (≈ 0.0937 µM)
- MIC [14]: 0.06 µg/mL (≈ 0.187 µM)
- MIC [15]: 1 µg/mL (≈ 3.12 µM)
- MIC [16]: 0.06 µg/mL (≈ 0.187 µM)
- MIC [17]: < 0.015 µg/mL
- MIC [18]: 2 µg/mL (≈ 6.24 µM)
- MIC [19]: 1 µg/mL (≈ 3.12 µM)
- MIC [20]: 4 µg/mL (≈ 12.5 µM)
- MIC [21]: 0.12 µg/mL (≈ 0.375 µM)
- MIC [22]: 0.06 µg/mL (≈ 0.187 µM)
- MIC [23]: 16 µg/mL (≈ 49.9 µM)
- MIC [24]: < 0.015 µg/mL
- MIC [25]: 0.06 µg/mL (≈ 0.187 µM)
- MIC [26]: 0.12 µg/mL (≈ 0.375 µM)
- MIC [27]: 4 µg/mL (≈ 12.5 µM)
- MIC [28]: < 0.015 µg/mL
- MIC [29]: 8 µg/mL (≈ 25 µM)
- MIC [30]: 0.06 µg/mL (≈ 0.187 µM)
- MIC [31]: 4 µg/mL (≈ 12.5 µM)
- MIC [32]: 0.03 µg/mL (≈ 0.0937 µM)
- MIC [33]: 4 µg/mL (≈ 12.5 µM)
- MIC [34]: 4 µg/mL (≈ 12.5 µM)
- MIC [35]: 0.06 µg/mL (≈ 0.187 µM)
- MIC [36]: 0.25 µg/mL (≈ 0.78 µM)
- MIC [37]: 16 µg/mL (≈ 49.9 µM)
- MIC [38]: 0.12 µg/mL (≈ 0.375 µM)
- MIC [39]: 0.12 µg/mL (≈ 0.375 µM)
- MIC [40]: < 0.015 µg/mL
- MIC [41]: 4 µg/mL (≈ 12.5 µM)
- MIC [42]: 16 µg/mL (≈ 49.9 µM)
- MIC [43]: 0.06 µg/mL (≈ 0.187 µM)
- MIC [44]: 4 µg/mL (≈ 12.5 µM)

— ChEMBL document CHEMBL1142136, “Contribution of target gene mutations and efflux to decreased susceptibility of Salmonella enterica serovar typhimurium to fluoroquinolones and other antimicrobials” (2007)
